One may read the GI50 as the concentration that inhibits growth by half.

Molecules are shown by their SMILES.

What all share (assay type): functional
Assay [1] concerns HeLa. Nature of the assay: Growth inhibition of human HeLa cells after 48 hrs by MTS assay. The essentials:
(§1)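 Cells grown in DMEM with 10% FBS (15% FBS for TCC-SUP) and 1% penicillin/streptomycin. DMSO stocks freshly diluted in medium; five concentrations tested over 48 h exposure. MTS reagent added for 2 h at 37 °C, 5% CO2, then absorbance read at 490 nm. Viability taken as % of control; GI50 from dose–response curve. Three independent cultures, 4 wells per concentration.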
Background: Tetrazolium dyes change colour on reduction, which living cells bring about.

The subject of assay [2] is TCC-SUP. Nature of the assay: Growth inhibition of human TCCSUP cells after 48 hrs by MTS assay. The method in brief:
as §1

Assay [3] has as its system MDA-MB-231. Nature of the assay: Growth inhibition of human MDA-MB-231 cells after 48 hrs by MTS assay. Conditions: MDA-MB-231, 48 h. The method in brief:
as §1

For the compound `Cc1cc(=O)oc2cc3[nH]c4ccccc4c3cc12`, the GI50 was found to be 42 nM in assay [1], 66 nM in assay [2] and 78 nM in assay [3].

Turning to `Cc1cc(=O)oc2cc3c(cc12)oc1ccccc13`, the GI50 in assay [1] stood at 35 nM; in assay [2], 41 nM; in assay [3], 60 nM.

For the compound `O=C(O)c1cc2c(ccc3c4ccccc4[nH]c23)oc1=O`, the 50% growth inhibitory concentration (GI50) in assay [1] turned out to be 47 nM; in assay [2], 18 nM; in assay [3] it was 265 nM.

For the compound `CCOC(=O)c1cc2c(ccc3c4ccccc4[nH]c23)oc1=O`, the GI50 turned out to be 37 nM in assay [1], 30 nM in assay [2] and 413 nM in assay [3].

As to `O=c1ccc2c(ccc3c4ccccc4[nH]c23)o1`, the figures for the 50% growth inhibitory concentration (GI50) in assay [1], in assay [2] and in assay [3] were 46 nM, 27 nM and 230 nM, respectively.
